ChEMBL document CHEMBL2021820, “Synthesis, vasorelaxant activity, and molecular modeling study of some new phthalazine derivatives” (Eur J Med Chem, 2012)
Where a name gives a salt, the structure may show the parent alone.

Key:
[1] = tested on: Thoracic aorta; test: Vasorelaxant activity in Wister rat thoracic aorta rings assessed as reduction in maximal noradrenaline-induced spasms; format: functional, tissue-based
In short: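 Aortic preparations equilibrated for 2 h at 2 g resting tension. Contraction to norepinephrine hydrochloride (10^-6 M) was recorded before and after exposure to increasing concentrations of compound. Compounds came from a 0.01 M DMSO stock. Vehicle controls used DMSO alone at matching concentrations.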

[2] = tested on: Thoracic aorta; test: Ratio of IC50 for prazosin to IC50 for compound in noradrenaline-contracted Wister rat thoracic aorta rings; format: functional

O=C(CN1CCN(c2ccccc2)CC1)NNc1nncc2ccccc12
IC50 [1]: 560 µM

O=C(CN1CCN(c2ccc(Cl)cc2)CC1)NNc1nncc2ccccc12
IC50 [1]: 450 µM

O=C(CN1CCN(c2cccc(C(F)(F)F)c2)CC1)NNc1nncc2ccccc12
IC50 [1]: 410 µM

COc1ccccc1N1CCN(CC(=O)NNc2nncc3ccccc23)CC1
IC50 [1]: 550 µM

CN1CCN(CC(=O)NNc2nncc3ccccc23)CC1
IC50 [1]: 160 µM
Ratio IC50 [2]: 3

CCOC(=O)N1CCN(CC(=O)NNc2nncc3ccccc23)CC1
IC50 [1]: > 1000 µM

O=C(CN1CCOCC1)NNc1nncc2ccccc12
IC50 [1]: 430 µM

O=C(Cn1ccnc1)NNc1nncc2ccccc12
IC50 [1]: 610 µM

O=C(CCN1CCN(c2ccccc2)CC1)NNc1nncc2ccccc12
IC50 [1]: 270 µM

O=C(CCN1CCN(c2ccc(Cl)cc2)CC1)NNc1nncc2ccccc12
IC50 [1]: 700 µM

O=C(CCN1CCN(c2cccc(C(F)(F)F)c2)CC1)NNc1nncc2ccccc12
IC50 [1]: 500 µM

COc1ccccc1N1CCN(CCC(=O)NNc2nncc3ccccc23)CC1
IC50 [1]: 100 µM
Ratio IC50 [2]: 5

CN1CCN(CCC(=O)NNc2nncc3ccccc23)CC1
IC50 [1]: 360 µM

CCOC(=O)N1CCN(CCC(=O)NNc2nncc3ccccc23)CC1
IC50 [1]: > 1000 µM

O=C(CCN1CCOCC1)NNc1nncc2ccccc12
IC50 [1]: 580 µM

O=C(CCn1ccnc1)NNc1nncc2ccccc12
IC50 [1]: 810 µM

COc1cc2nc(N3CCN(C(=O)c4ccco4)CC3)nc(N)c2cc1OC [PRAZOSIN HYDROCHLORIDE]
IC50 [1]: 480 µM
